According to ChEMBL document CHEMBL4024769, “Synthesis and Investigation of Photophysical and Biological Properties of Novel S-Containing Bacteriopurpurinimides” (J Med Chem, 2017):
Active and inactive are the calls of the source. The calls are words filed in the database; no cut-off is given here.

How the values were obtained:
[1] = Drug uptake in tumor of F1 mouse implanted with mouse S37 cells assessed as normalized fluorescence units at 2.5 mg/kg, iv measured after 15 mins in presence of He-Ne laser radiation by local fluorescence spectroscopic analysis; assay type: ADME, organism-based, Neoplasm; settings: in vivo, 0.25 h
In short: (§1)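 S37 sarcoma-bearing immunocompetent F1 mice (18−22 g) given PS 2.5 mg/kg iv. Animals sacrificed at 0.25, 0.5, 2, 4 and 24 h, with three animals per time point. Skin, tumor and organ samples were read ex vivo by contact local fluorescence spectroscopy under He−Ne 632.8 nm excitation. Integrated 640−900 nm emission was normalized to the backscattered laser signal to give FN.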

[2] = Phototoxicity against mouse S37 cells implanted in F1 mouse assessed as tumor growth inhibition at 2.5 mg/kg, iv preincubated for 15 mins with subsequent 150 J/cm2 irradiation measured on day 11 post irradiation relative to control; assay type: functional; settings: S37, light or radiation study, read-out: TGI
In short: (§2)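 S37 sarcoma mice treated on day 7 of tumor growth with compound iv; tumors 140–160 mm3 beforehand, droperidol 0.25 mg ip as anesthetic. LED irradiation at 800 ± 21 nm, 100 mW/cm2, 150 J/cm2, given 15 or 30 min after dosing. Controls got iv 0.9% NaCl. Volume = d1×d2×d3×0.52; TGI = […]×100%.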

[3] = Drug uptake in skin tumor of F1 mouse implanted with mouse S37 cells assessed as normalized fluorescence at 2.5 mg/kg, iv measured after 30 mins post injection in presence of He-Ne laser radiation by local fluorescence spectroscopic analysis; assay type: ADME, organism-based; settings: in vivo, 0.5 h; in short: as §1
[4] = Phototoxicity against mouse S37 cells implanted in F1 mouse assessed as tumor growth inhibition at 5 mg/kg, iv preincubated for 30 mins with subsequent 150 J/cm2 irradiation measured on day 8 post irradiation relative to control; assay type: functional; settings: S37, light or radiation study, read-out: TGI; in short: as §2
[5] = Phototoxicity against mouse S37 cells implanted in F1 mouse assessed as tumor growth inhibition at 5 mg/kg, iv preincubated for 30 mins with subsequent 150 J/cm2 irradiation measured on day 11 post irradiation relative to control; assay type: functional; settings: S37, light or radiation study, read-out: TGI; in short: as §2
[6] = Phototoxicity against mouse S37 cells implanted in F1 mouse assessed as tumor growth inhibition at 5 mg/kg, iv preincubated for 30 mins with subsequent 150 J/cm2 irradiation measured on day 15 post irradiation relative to control; assay type: functional; settings: S37, light or radiation study, read-out: TGI; in short: as §2
[7] = Phototoxicity against mouse S37 cells implanted in F1 mouse assessed as tumor growth inhibition at 5 mg/kg, iv preincubated for 30 mins with subsequent 150 J/cm2 irradiation measured on day 20 post irradiation relative to control; assay type: functional; settings: S37, light or radiation study, read-out: TGI; in short: as §2
Sarcoma M1 = assay: Phototoxicity against rat Sarcoma M1 cells implanted in rat assessed as deposition of fragments of proliferated tumor parenchyma at 2.5 mg/kg, ip administered as single dose on day 11 post inoculation followed by 300 J/cm2 irradiation after 2.5 to 3 hrs measured on day 2 post photodynamic therapy; assay type: functional, organism-based

Row | Compound | Flu intensity [1] | inhibition in vivo at 2.5 mg/kg [2] | Flu intensity [3] | inhibition in vivo at 5 mg/kg [4] | inhibition in vivo at 5 mg/kg [5] | inhibition in vivo at 5 mg/kg [6] | inhibition in vivo at 5 mg/kg [7] | Activity (Sarcoma M1)
1 | CCCO/N=C(\C)c1c(C)c2cc3nc(c4c5[nH]c(cc6nc(cc1[nH]2)[C@H](C)[C@H]6CC)c(C)c5C(=O)N(OCCC)C4=O)[C@@H](CCC(=O)OC)[C@@H]3C | 4.4 RU | 100% | – | – | – | – | – | –
2 | CCCO/N=C(\C)c1c(C)c2cc3nc(c4c5[nH]c(cc6nc(cc1[nH]2)[C@@H](C)[C@@H]6CC)c(C)c5C(=O)N(OCCC)C4=O)[C@H](CCC(=O)NCCSSCCNC(=O)CC[C@@H]1c2nc(cc4[nH]c(cc5nc(cc6[nH]c7c2C(=O)N(OCCC)C(=O)c7c6C)[C@H](CC)[C@H]5C)c(/C(C)=N/OCCC)c4C)[C@H]1C)[C@H]3C | – | – | 2.2 RU | 100% | 100% | 100% | 100% | Active
